≈ marks a conversion by molar mass, not a printed value.
Key:
[1] = target: Signal peptidase I (Escherichia coli K-12) (UniProt P00803); assay: Inhibition of Escherichia coli type 1 signal peptidase lepB assessed as residual activity at 10 uM preincubated for 10 mins followed by Dabcyl-VGGTATAYGAFSRPGLE-(EDANS)-OH substrate addition measured after 2 hrs by FRET based assay (reference value: 100%)
Method in brief: (§1)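 EcLepB (about 50 nM estimated) preincubated 10 min with compound. Reaction started with Dabcyl/EDANS FRET peptide at 8 µM final (Km 20 µM). Fluorescence followed continuously at 535 nm, 22 °C, for 2 h. Cleavage rates plotted against inhibitor concentration; IC50 from non-linear regression of sigmoidal dose-response curves.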

Klebsiella pneumoniae = assay: Antibacterial activity against Klebsiella pneumoniae ATCC 13883 after 16 to 20 hrs by broth microdilution method; format: functional
Method in brief: (§2)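 Broth microdilution in cation-adjusted Mueller-Hinton II per EUCAST/CLSI; two-fold compound series 64 down to 0.25 µg/mL final. Inoculum from fresh colonies (non-selective agar, 18-24 h, 35 ± 2 °C), adjusted to 0.5 McFarland, diluted to about 5 × 10^5 CFU/mL final. Static incubation 16-20 h at 35 ± 2 °C; MIC read visually as complete growth inhibition against medium-only wells.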

[2] = target: Signal peptidase I (Escherichia coli K-12) (UniProt P00803); assay: Inhibition of Escherichia coli type 1 signal peptidase lepB assessed as residual activity at 0.625 uM preincubated for 10 mins followed by Dabcyl-VGGTATAYGAFSRPGLE-(EDANS)-OH substrate addition measured after 2 hrs by FRET based assay (reference value: 100%); method in brief: as §1
Pseudomonas aeruginosa [3] = assay: Antibacterial activity against Pseudomonas aeruginosa PAO1 after 16 to 20 hrs by broth microdilution method; format: functional; method in brief: as §2
Escherichia coli [4] = assay: Antibacterial activity against Escherichia coli D22 CGSG 5163 harboring Ips mutant after 16 to 20 hrs by broth microdilution method; format: functional
Method in brief: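 Broth microdilution in cation-adjusted Mueller-Hinton II broth, following EUCAST and CLSI guidelines. Two-fold series at final concentrations 64 down to 0.25 µg/mL, with medium-only and growth controls. Inoculum from fresh colonies (18-24 h, 35 °C ± 2 °C) adjusted to 0.5 McFarland, final ≈5 × 10^5 CFU/mL. Plates incubated unshaken 16-20 h at 35 °C ± 2 °C. MIC read visually as complete inhibition of growth.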

[5] = target: Signal peptidase I (Escherichia coli K-12) (UniProt P00803); assay: Inhibition of Escherichia coli type 1 signal peptidase lepB assessed as residual activity at 1.25 uM preincubated for 10 mins followed by Dabcyl-VGGTATAYGAFSRPGLE-(EDANS)-OH substrate addition measured after 2 hrs by FRET based assay (reference value: 100%); method in brief: as §1
[6] = target: Signal peptidase I (Escherichia coli K-12) (UniProt P00803); assay: Inhibition of Escherichia coli type 1 signal peptidase lepB assessed as residual activity at 0.0195 uM preincubated for 10 mins followed by Dabcyl-VGGTATAYGAFSRPGLE-(EDANS)-OH substrate addition measured after 2 hrs by FRET based assay (reference value: 100%); method in brief: as §1
[7] = target: Signal peptidase I (Escherichia coli K-12) (UniProt P00803); assay: Inhibition of Escherichia coli type 1 signal peptidase lepB assessed as residual activity at 0.0391 uM preincubated for 10 mins followed by Dabcyl-VGGTATAYGAFSRPGLE-(EDANS)-OH substrate addition measured after 2 hrs by FRET based assay (reference value: 100%); method in brief: as §1
Acinetobacter baumannii = assay: Antibacterial activity against Acinetobacter baumannii ATCC 19606 after 16 to 20 hrs by broth microdilution method; format: functional; conditions: ATCC 19606 = CIP 70.34 = JCM 6841; method in brief: as §2
HepG2 = assay: Cytotoxicity against human HepG2 cells after 72 hrs by FMSA; format: cell-based; conditions: HepG2, 72 h
Method in brief: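 HepG2 (ATCC) grown in EMEM with 10% FBS, pen/strep, 2 mM L-glutamine, used up to 20 passages. Seeded at 1000 cells/well, cultured overnight, then dosed acoustically from DMSO stocks. Eight two-fold dilutions in duplicate from top 64 or 32 µM; 72 h at 37 °C, 5% CO2. Fluorescein diacetate hydrolysis read at ex 485/em 530 nm; IC50 by non-linear regression.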

[8] = target: Signal peptidase I (Escherichia coli K-12) (UniProt P00803); assay: Inhibition of Escherichia coli type 1 signal peptidase lepB assessed as residual activity at 0.3125 uM preincubated for 10 mins followed by Dabcyl-VGGTATAYGAFSRPGLE-(EDANS)-OH substrate addition measured after 2 hrs by FRET based assay (reference value: 100%); method in brief: as §1
[9] = target: Signal peptidase I (Escherichia coli K-12) (UniProt P00803); assay: Inhibition of Escherichia coli type 1 signal peptidase lepB assessed as residual activity at 0.0049 uM preincubated for 10 mins followed by Dabcyl-VGGTATAYGAFSRPGLE-(EDANS)-OH substrate addition measured after 2 hrs by FRET based assay (reference value: 100%); method in brief: as §1
Escherichia coli [10] = assay: Antibacterial activity against Escherichia coli ATCC 25922 after 16 to 20 hrs by broth microdilution method; format: functional; method in brief: as §2
Pseudomonas aeruginosa [11] = assay: Antibacterial activity against efflux defective Pseudomonas aeruginosa PAO750 after 16 to 20 hrs by broth microdilution method; format: functional; method in brief: as §2
Signal peptidase I = Signal peptidase I (Escherichia coli K-12, UniProt P00803); assay: Inhibition of Escherichia coli type 1 signal peptidase lepB preincubated for 10 mins followed by Dabcyl-VGGTATAYGAFSRPGLE-(EDANS)-OH substrate addition measured after 2 hrs by FRET based assay; method in brief: as §1
Chain of Signal peptidase I (P00803 whole entry): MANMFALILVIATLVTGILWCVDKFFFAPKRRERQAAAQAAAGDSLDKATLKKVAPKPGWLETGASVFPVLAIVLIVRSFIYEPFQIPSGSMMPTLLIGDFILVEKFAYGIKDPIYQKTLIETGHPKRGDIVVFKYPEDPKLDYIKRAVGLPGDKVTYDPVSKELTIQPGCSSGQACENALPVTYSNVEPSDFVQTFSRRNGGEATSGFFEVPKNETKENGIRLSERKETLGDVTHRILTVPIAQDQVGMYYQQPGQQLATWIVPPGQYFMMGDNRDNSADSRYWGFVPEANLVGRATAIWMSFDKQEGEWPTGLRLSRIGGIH

[12] = target: Signal peptidase I (Escherichia coli K-12) (UniProt P00803); assay: Inhibition of Escherichia coli type 1 signal peptidase lepB assessed as residual activity at 5 uM preincubated for 10 mins followed by Dabcyl-VGGTATAYGAFSRPGLE-(EDANS)-OH substrate addition measured after 2 hrs by FRET based assay (reference value: 100%); method in brief: as §1
[13] = target: Signal peptidase I (Escherichia coli K-12) (UniProt P00803); assay: Inhibition of Escherichia coli type 1 signal peptidase lepB assessed as residual activity at 0.0006 uM preincubated for 10 mins followed by Dabcyl-VGGTATAYGAFSRPGLE-(EDANS)-OH substrate addition measured after 2 hrs by FRET based assay (reference value: 100%); method in brief: as §1
[14] = target: Signal peptidase I (Escherichia coli K-12) (UniProt P00803); assay: Inhibition of Escherichia coli type 1 signal peptidase lepB assessed as residual activity at 0.1563 uM preincubated for 10 mins followed by Dabcyl-VGGTATAYGAFSRPGLE-(EDANS)-OH substrate addition measured after 2 hrs by FRET based assay (reference value: 100%); method in brief: as §1
Staphylococcus aureus = assay: Antibacterial activity against Staphylococcus aureus ATCC 29213 after 16 to 20 hrs by broth microdilution method; format: functional; method in brief: as §2
[15] = target: Signal peptidase I (Escherichia coli K-12) (UniProt P00803); assay: Inhibition of Escherichia coli type 1 signal peptidase lepB assessed as residual activity at 0.0012 uM preincubated for 10 mins followed by Dabcyl-VGGTATAYGAFSRPGLE-(EDANS)-OH substrate addition measured after 2 hrs by FRET based assay (reference value: 100%); method in brief: as §1
Escherichia coli [16] = assay: Antibacterial activity against tolC deficient Escherichia coli CH3130 after 16 to 20 hrs by broth microdilution method; format: functional; method in brief: as §2
[17] = Hemolytic activity in human RBC at 100 uM after 45 mins by spectrophotometric method relative to control; format: ADME, cell-based, Erythrocyte; conditions: red blood cells (erythrocytes), read-out: Activity
Method in brief: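 Heparinized human blood; red cells washed three times in Tyrode buffer pH 7.4. Compound at 100 µM final with 1% DMSO and 50% RBC, shaken (250 rpm) 45 min at 37 °C. Cells pelleted (1000 × g, 10 min); supernatant haemoglobin at 540 nm. Percent lysis relative to buffer-only and 2% Triton X-100 controls.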

[18] = target: Signal peptidase I (Escherichia coli K-12) (UniProt P00803); assay: Inhibition of Escherichia coli type 1 signal peptidase lepB assessed as residual activity at 0.0024 uM preincubated for 10 mins followed by Dabcyl-VGGTATAYGAFSRPGLE-(EDANS)-OH substrate addition measured after 2 hrs by FRET based assay (reference value: 100%); method in brief: as §1
[19] = target: Signal peptidase I (Escherichia coli K-12) (UniProt P00803); assay: Inhibition of Escherichia coli type 1 signal peptidase lepB assessed as residual activity at 2.5 uM preincubated for 10 mins followed by Dabcyl-VGGTATAYGAFSRPGLE-(EDANS)-OH substrate addition measured after 2 hrs by FRET based assay (reference value: 100%); method in brief: as §1
[20] = target: Signal peptidase I (Escherichia coli K-12) (UniProt P00803); assay: Inhibition of Escherichia coli type 1 signal peptidase lepB assessed as residual activity at 0.0781 uM preincubated for 10 mins followed by Dabcyl-VGGTATAYGAFSRPGLE-(EDANS)-OH substrate addition measured after 2 hrs by FRET based assay (reference value: 100%); method in brief: as §1
[21] = target: Signal peptidase I (Escherichia coli K-12) (UniProt P00803); assay: Inhibition of Escherichia coli type 1 signal peptidase lepB assessed as residual activity at 0.0098 uM preincubated for 10 mins followed by Dabcyl-VGGTATAYGAFSRPGLE-(EDANS)-OH substrate addition measured after 2 hrs by FRET based assay (reference value: 100%); method in brief: as §1

Chain of Signal peptidase I (Escherichia coli K-12) (P00803 whole entry): as above

CCCCCCc1ccc(-c2ccc(C(=O)N[C@@H](Cc3cnc[nH]3)C(=O)N[C@H](C(=O)N[C@@H](C)C(=O)N[C@H]3Cc4cn(nn4)CCCN4C[C@@H]5OB(O[C@@H]5C4)[C@H](C)NC3=O)[C@@H](C)O)cc2)cc1
Activity [1]: 20.8%
MIC (Klebsiella pneumoniae): > 64 µg/mL
Activity [2]: 34.2%
MIC (Pseudomonas aeruginosa [3]): > 64 µg/mL
MIC (Escherichia coli [4]): 64 µg/mL (≈ 70.5 µM)
Activity [5]: 34.1%
Activity [6]: 81%
Activity [7]: 76.7%
MIC (Acinetobacter baumannii): > 64 µg/mL
IC50 (HepG2): 5400 nM
Activity [8]: 39.7%
Activity [9]: 90.8%
MIC (Escherichia coli [10]): > 64 µg/mL
MIC (Pseudomonas aeruginosa [11]): > 64 µg/mL
IC50 (Signal peptidase I): 107 nM
Activity [12]: 25%
Activity [13]: 94.5%
Activity [14]: 52%
MIC (Staphylococcus aureus): > 64 µg/mL
Activity [15]: 94%
MIC (Escherichia coli [16]): > 64 µg/mL
hemolysis at 0.75 h, 100 µM [17]: 4.1%
Activity [18]: 94.7%
Activity [19]: 27.8%
Activity [20]: 66.2%
Activity [21]: 91.4%

CCCCCCc1ccc(-c2ccc(C(=O)N[C@@H](CCCN)C(=O)N(C)[C@H](C(=O)N[C@@H](C)C(=O)N[C@H]3Cc4cn(nn4)CCCN4C[C@@H]5OB(O[C@@H]5C4)[C@H](C)NC3=O)[C@@H](C)O)cc2)cc1
Activity [1]: 3.7%
MIC (Klebsiella pneumoniae): 32 µg/mL (≈ 35.6 µM)
Activity [2]: 30.7%
MIC (Pseudomonas aeruginosa [3]): > 64 µg/mL
MIC (Escherichia coli [4]): 32 µg/mL (≈ 35.6 µM)
Activity [5]: 23.6%
Activity [6]: 75.7%
Activity [7]: 69.9%
MIC (Acinetobacter baumannii): 64 µg/mL (≈ 71.2 µM)
IC50 (HepG2): 8500 nM
Activity [8]: 34.2%
Activity [9]: 92.7%
MIC (Escherichia coli [10]): 64 µg/mL (≈ 71.2 µM)
MIC (Pseudomonas aeruginosa [11]): 64 µg/mL (≈ 71.2 µM)
IC50 (Signal peptidase I): 98 nM
Activity [12]: 8%
Activity [13]: 95.8%
Activity [14]: 40%
MIC (Staphylococcus aureus): 32 µg/mL (≈ 35.6 µM)
Activity [15]: 95.3%
MIC (Escherichia coli [16]): 16 µg/mL (≈ 17.8 µM)
hemolysis at 0.75 h, 100 µM [17]: 9.6%
Activity [18]: 95.7%
Activity [19]: 18.2%
Activity [20]: 52.1%
Activity [21]: 88.1%

From ChEMBL document CHEMBL4270642, “Boronic ester-linked macrocyclic lipopeptides as serine protease inhibitors targeting Escherichia coli type I signal peptidase” (Eur J Med Chem, 2018)
